# High-throughput results deposited in PubChem BioAssay by several laboratories.
# KCNK9 block = inhibitors of human KCNK9 two-pore domain potassium channel. Q9NPC2. HEK293 KCNK9, FluxOR thallium flux fluorescence; active compounds read low. B-score at 10 µM. 310,000 tested, 1.2% active. AID 488922;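 active = ratio B-score over 3 SD below the library mean, with starting fluorescence within 5 SD of its mean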;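 also: negative B-score means less thallium flux so channel inhibition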
# Cl transport mod = modulates chloride dependent transport by human KCC2 | Q9H2X9 | B-score of Tl+ flux slope (higher = more flux/activation; lower = inhibition) at 10 µM | KCC2 cells, thallium flux FluoZin-2 fluorescence | 190,000 tested, 2.2% active;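 active = thallium flux slope and its plate-corrected score both differing from the plate sample mean at a set confidence after two filtering rounds, in either direction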;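 also: slope of fluorescence scaled to starting intensity during 10 to 20 s after thallium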
# Target sequence (Q9H2X9 whole entry, looked up): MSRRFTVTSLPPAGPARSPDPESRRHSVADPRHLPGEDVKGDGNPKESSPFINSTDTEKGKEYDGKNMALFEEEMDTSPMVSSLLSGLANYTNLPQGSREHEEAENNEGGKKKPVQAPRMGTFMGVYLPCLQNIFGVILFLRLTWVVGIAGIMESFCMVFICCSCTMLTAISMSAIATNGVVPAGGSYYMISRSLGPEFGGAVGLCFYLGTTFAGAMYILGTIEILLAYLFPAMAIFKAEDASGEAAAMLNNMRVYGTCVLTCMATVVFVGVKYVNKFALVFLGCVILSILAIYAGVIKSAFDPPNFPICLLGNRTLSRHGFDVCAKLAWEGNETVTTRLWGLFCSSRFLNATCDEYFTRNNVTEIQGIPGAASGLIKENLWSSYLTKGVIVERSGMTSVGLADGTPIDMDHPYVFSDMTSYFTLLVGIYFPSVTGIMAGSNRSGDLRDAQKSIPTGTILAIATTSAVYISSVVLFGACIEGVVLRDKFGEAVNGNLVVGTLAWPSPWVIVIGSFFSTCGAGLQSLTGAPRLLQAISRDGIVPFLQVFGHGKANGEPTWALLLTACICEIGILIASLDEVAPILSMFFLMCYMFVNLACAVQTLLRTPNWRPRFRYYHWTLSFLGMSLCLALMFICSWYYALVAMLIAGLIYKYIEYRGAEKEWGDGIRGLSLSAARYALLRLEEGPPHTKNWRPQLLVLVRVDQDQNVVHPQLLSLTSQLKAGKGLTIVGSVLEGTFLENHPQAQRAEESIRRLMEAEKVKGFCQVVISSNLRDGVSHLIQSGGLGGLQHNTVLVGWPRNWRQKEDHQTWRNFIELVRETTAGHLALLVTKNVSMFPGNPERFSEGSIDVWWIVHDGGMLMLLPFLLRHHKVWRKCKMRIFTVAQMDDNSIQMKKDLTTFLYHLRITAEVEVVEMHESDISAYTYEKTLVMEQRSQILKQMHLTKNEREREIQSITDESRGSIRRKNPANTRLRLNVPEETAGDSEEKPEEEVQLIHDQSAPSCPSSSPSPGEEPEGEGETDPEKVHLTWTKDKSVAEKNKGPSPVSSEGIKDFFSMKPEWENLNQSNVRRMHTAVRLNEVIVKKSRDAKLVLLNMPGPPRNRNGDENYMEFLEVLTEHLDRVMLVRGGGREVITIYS
# KCNQ1 inh = human KCNQ1 channel inhibition. CHO-K1 KCNQ1, FluxOR thallium flux fluorescence; active compounds read high. B-score at 10 µM. 310,000 tested, 1.3% active. AID 2642;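 active = compounds whose thallium flux B-score, printed positive for inhibition, exceeds three library SD while starting fluorescence stays within three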;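 also: channel opened by potassium depolarization with thallium stimulus after 20 min compound exposure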
# KCNQ1 pot = potentiators or activators of human KCNQ1 potassium channel; P51787; CHO-K1 KCNQ1, thallium flux FluxOR fluorescence; active compounds read high; B-score at 10 µM; 310,000 tested, 0.35% active; AID 2648;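 active = fluorescence ratio B-score, a plate-corrected score, at least three library SD, with initial intensity B-score within 5 SD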
#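 Doses: Single concentration per compound, DMSO matched to controls | Test system: KCNQ1-transfected CHO-K1 cells | Timing: 90 min dye loading and 20 min compound exposure, both at room temperature | Measured by: Kinetic FluxOR thallium fluorescence, 10-s 1-Hz baseline, 110-s post-stimulus read | Medium: Assay buffer with matched DMSO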
# KCNK3 block = human KCNK3 channel inhibition, primary screen | CHO-KCNK3 thallium flux, FluxOR fluorescence; active compounds read low | B-score at 10 µM | 340,000 tested, 0.84% active;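 active = B-score under library mean minus 4 SD, starting fluorescence ratio at most library mean plus 5 SD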;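 also: more negative B-score means stronger inhibition of thallium flux through KCNK3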
# hERG rescue = shields human hERG channel from block by proarrhythmic agents; Q12809; CHO-hERG, FluxOR thallium flux, dofetilide IC70 present; activation (rescue from dofetilide block), less the hit threshold, % at 10 µM; 310,000 tested, 0.51% active;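 active = activation above the mean of controls blocked by dofetilide plus 5 SD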;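 also: thallium influx through hERG after potassium depolarization seen as dye fluorescence rise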
# KCNK9 block conf = confirmation of human KCNK9 potassium channel inhibitors; shares compounds with KCNK9 block; HEK293 KCNK9 cells, FluxOR thallium flux fluorescence; inhibition, % at 10 µM; 4,900 tested, 43% active; AID 492992;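 active = thallium signal inhibited by more than 5 SD of the compound-free buffer control wells, on both duplicate plates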;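 also: 0% = assay buffer control wells without compound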
# Kir21 sel = mouse Kir2.1 off-target activity of KCNK9 modulators | 4,900 tested, 4% active | AID 492993 | Kir2.1 cells, FluxOR thallium flux fluorescence | inhibition, % at 10 µM | shares compounds with KCNK9 block;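 active = thallium signal drop more than 5 SD beyond the mean of the no-compound control wells, seen in both duplicate plates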;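 also: signal is fluorescence rise after thallium addition divided by baseline fluorescence; plate controls were assay buffer only for no effect and full block by chlorpromazine control for full effect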
# KCNK9 uninduced = second counter-screen for KCNK9 modulators: effect in non-induced cells | inhibition, % at 10 µM | non-induced KCNK9-HEK293, FluxOR thallium flux | 4,900 tested, 40% active | shares compounds with KCNK9 block;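 active = thallium signal drop beyond 5 SD of the untreated control mean, on both duplicate plates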;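 also: plate controls were buffer only IC0 wells for no effect and SID17386958 at its maximal inhibitory level for full effect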
# KCNK3 confirm = human KCNK3 channel inhibition, confirmation assay. shares compounds with KCNK3 block. CHO-KCNK3 thallium flux, FluxOR fluorescence; 0% buffer, 100% carvedilol maximal block. ratio percent of control, % at 10 µM. 2,400 tested, 99% active. AID 651638;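 active = ratio percent of control, averaged over triplicates, above buffer control mean plus 5 SD, cut at about 64% in these data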;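 also: ratio is the fluorescence rise from min to max over baseline after thallium stimulus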
# KCNK3 noninduced = activity in cells without induced KCNK3 expression; AID 651747; thallium flux ratio (lower = more inhibition) at 10 µM; non-induced KCNK3 parental cells, FluxOR thallium flux; active compounds read low; shares compounds with KCNK3 block; 2,400 tested, 40% active;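 active = thallium flux ratio, averaged over three wells, more than 5 SD below the buffer control mean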;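 also: host cells are CHO cells without KCNK3 induction; ratio is peak minus trough fluorescence over baseline then normalized to buffer controls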
# The depositor's hits bear a star; i = inactive; . = no result given. A selection: hits, their analogues and other compounds. The true share with any hit is near 4.1%.
SMILES,KCNK9 block,Cl transport mod,KCNQ1 inh,KCNQ1 pot,KCNK3 block,hERG rescue,KCNK9 block conf,Kir21 sel,KCNK9 uninduced,KCNK3 confirm,KCNK3 noninduced
COCCn1c(=NC(=O)CSC(C)=O)sc2cc(OC)ccc21,-16*,4.9e-05,i,i,-8.9*,-10,60%*,i,26%*,93*,i
Cc1onc(-c2ccccc2Cl)c1C(=O)N(Cc1nc(-c2ccccc2)no1)C1CCCCC1,-9.7*,.,i,i,i,-10,30%*,i,32%*,90*,0.15*
CCOc1ccccc1C(=O)Nc1cccc(-c2nnc(-c3ccccc3)o2)c1,-16*,0.0073,i,i,-9.5*,-14,45%*,i,28%*,107*,i
C#CCOc1nc(Nc2cccc([N+](=O)[O-])c2)nc(OCC#C)n1,-18*,-1.6,i,i,-11*,-12,51%*,i,i,107*,i
C=CCn1c(NC(=O)c2ccccc2)nc2ccccc21,i,.,i,i,i,-5,.,.,.,.,.
C=CCOc1ccccc1CN1CCC(Cc2ccccc2)CC1,i,.,i,i,i,-5,i,i,i,.,.
CCOC(=O)c1sc(=S)n(C)c1NC(=O)c1ccc(OC)cc1,i,-0.35,i,i,i,-7,.,.,.,.,.
CC(C)=CCOc1ccc2ccc(=O)oc2c1,-12*,0.067,i,i,-9.2*,-6,37%*,i,34%*,119*,i
N#C/C(C(=O)Nc1ccc(Cl)cc1)=C(/S)Nc1ccccc1,i,.,i,i,i,-3,i,i,i,.,.
O=C(NCCN1CCOCC1)C1CC(=O)N(c2cccc(C(F)(F)F)c2)C1 (centres undefined),.,.,.,.,i,.,.,.,.,.,.
Cc1ccc(Cl)cc1NC(=S)N(Cc1ccco1)C(C)c1cccs1 (centres undefined),-9.6*,0.77,i,i,-11*,-9,47%*,i,37%*,124*,0.15*
CC1CC(C)CN(C(=O)c2ccc(C(=O)c3ccccc3)cc2)C1 (centres undefined),i,.,i,i,i,-13,i,i,i,.,.
COc1ccc(CN(C(=O)CSc2nnc(-c3c[nH]c4ccccc34)o2)c2ccc(F)cc2)cc1OC,-8.8*,1,i,i,-14*,-17,i,i,i,105*,0.13*
O=C(NC1CCCCC1)c1cc2ccccc2cc1O,-12*,-1.5,i,i,-9.4*,-13,26%*,i,i,107*,i
COC(=O)c1ccccc1S(=O)(=O)NCc1nc2nc(C)cc(C)n2n1,i,.,i,i,i,-4,.,.,.,.,.
COc1ccc2c(COC(=O)c3cccc(S(=O)(=O)NCC(C)C)c3)cc(=O)oc2c1,-9.3*,.,i,i,-11*,-22,i,i,i,138*,0.14*
CC(=O)c1ccc(N2CCN(C(=O)Cn3cnc(S(=O)(=O)N4CCCCC4)c3)CC2)cc1,i,.,i,i,i,-7,.,.,.,.,.
CC(C)(C)OC(=O)[C@H](Cc1ccccc1)NC(=O)c1nc[nH]c1C(=O)N1CCc2ccccc2C1,i,.,i,i,i,-12,i,i,i,.,.
O=C(Nc1ccc(Br)cc1)C1CCN(C(=O)c2ccc(F)cc2)CC1,i,-2.1,i,i,i,-5,i,i,i,.,.
Clc1ccc(-n2cccc2CN2CCc3c([nH]c4ccccc34)C2c2ccccn2)nc1 (centres undefined),-8.5*,.,i,i,-10*,-25,38%*,i,25%*,125*,0.14*
COc1cccc(NC(=O)C(NCCc2ccc(S(N)(=O)=O)cc2)c2ccccc2)c1 (centres undefined),-9*,.,i,i,-8.7*,-12,38%*,i,31%*,106*,i
Clc1ccc(CN(CC2CCCO2)C(c2cccs2)c2nnnn2C2CCCC2)cc1 (centres undefined),-17*,-1.3,6*,i,-8.9*,-13,60%*,i,48%*,110*,0.15*
C=C(C)COc1ccc(-c2ncnc(C(F)(F)F)c2-c2ccc(OC)cc2)c(O)c1,i,.,i,i,-9.2*,-6,i,i,i,109*,0.15*
Cc1ccc(O)c(-c2cc(C(=O)NCc3ccncc3)[nH]n2)c1,-11*,.,i,i,-9.2*,-4,55%*,i,30%*,107*,i
O=C(OCC(=O)N(CCc1ccccc1)Cc1ccccc1)c1ccccc1O,-18*,.,8*,i,-12*,-12,74%*,i,39%*,118*,i
SMILES,KCNK9 block,Cl transport mod,KCNQ1 inh,KCNQ1 pot,KCNK3 block,hERG rescue,KCNK9 block conf,Kir21 sel,KCNK9 uninduced,KCNK3 confirm,KCNK3 noninduced
Cc1c(C(=O)N2CCC[C@H]2C(N)=O)oc2c(F)cccc12,i,.,i,i,i,-3,i,i,i,.,.
CC(C)N(Cc1nc(-c2ccc(Cl)cc2)no1)C(=O)CCC1CCCC1,-14*,-0.35,i,i,-11*,-20,66%*,i,42%*,118*,i
Cc1cc(C)c2nc(Cl)c(CN(Cc3ccco3)C(=O)Nc3ccccc3C)cc2c1,i,.,i,i,i,-9,i,i,i,.,.
O=C(CN1C(=O)S/C(=C\c2cccc(Cl)c2)C1=O)NCCCn1ccnc1,i,.,i,i,i,-18,i,i,i,.,.
CCOc1ccc(C(=O)Nc2cccc3cccnc23)cc1,i,.,i,i,i,-7,.,.,.,.,.
CCCCCCN=C1CC(C)(C)CC(=O)/C1=C(/O)CCC,-18*,-2.3,i,i,-10*,-12,66%*,i,40%*,94*,i
